# From ChEMBL document CHEMBL4765453, “Phenanthrolinic analogs of quinolones show antibacterial activity against M. tuberculosis” (Eur J Med Chem, 2020)
# System: Mycobacterium tuberculosis
# Test: Antibacterial activity against Mycobacterium bovis BCG measured after 7 days by resazurin microtiter assay
# Type: functional
# Details: variant bovis BCG, 168 h, time 7 day
# In short: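 Resazurin microtiter assay with two-fold drug dilutions in complete 7H9 broth. Exponential-phase cells are diluted to a final OD600 of 0.005 in 7H9 without Tween. Incubation is 7 days at 37°C, then 0.01% resazurin is added and plates are held 24 h more. MIC is the lowest concentration preventing the blue-to-pink change. Each MIC is determined three times in duplicate experiments.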
row,Structure (SMILES),MIC90 [µM]
1,Cn1cc(C(=O)O)c(=O)c2cc([N+](=O)[O-])c3cccnc3c21,1.4
2,CCOC(=O)c1cn(C)c2c(cc([N+](=O)[O-])c3cccnc32)c1=O,2.35
3,CCn1cc(C(=O)O)c(=O)c2cc([N+](=O)[O-])c3cccnc3c21,2.67
4,CCOC(=O)c1cn(CC)c2c(cc([N+](=O)[O-])c3cccnc32)c1=O,2.5
5,NCC[C@H](O)C(=O)N[C@@H]1C[C@H](N)[C@@H](O[C@H]2O[C@H](CN)[C@@H](O)[C@H](O)[C@H]2O)[C@H](O)[C@H]1O[C@H]1O[C@H](CO)[C@@H](O)[C@H](N)[C@H]1O [AMIKACIN],0.46
6,CC1COc2c(N3CCN(C)CC3)c(F)cc3c(=O)c(C(=O)O)cn1c23 (stereo unspecified) [OFLOXACIN],1.73
